Laboratory results published in ChEMBL document CHEMBL1139326, “The design, synthesis, and antiviral activity of 4'-azidocytidine analogues against hepatitis C virus replication: the discovery of 4'-azidoarabinocytidine” (J Med Chem, 2009).

How the values were obtained:
Hepatitis C virus = experiment: Antiviral activity against Hepatitis C virus infected human 2209-23 cells by genotype 1b replicon assay; type: functional, organism-based, Hepacivirus hominis
[1] = Cytotoxicity against human 2209-23 cells by WST1 cell ciability assay; type: cell-based
[2] = Antiproliferative activity against human 2209-23 cells by [3H]thymidine incorporation scintillation proximity assay; type: functional, cell-based
Method in brief: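 Cell proliferation was read as uptake of tritiated thymidine into cellular DNA, quantified by scintillation proximity, and reported as an IC50. It served to flag possible loss of selectivity against human polymerases.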

| SMILES | IC50 (Hepatitis C virus) [µM] | CC50 [1] [µM] | IC50 [2] [µM] |
| --- | --- | --- | --- |
| [N-]=[N+]=N[C@]1(CO)O[C@@H](n2ccc(N)nc2=O)[C@H](O)[C@H]1O | 27.8 |  |  |
| C[C@@]1(O)[C@H](n2ccc(N)nc2=O)O[C@@](CO)(N=[N+]=[N-])[C@H]1O | > 100 |  |  |
| Nc1ccn([C@@H]2O[C@H](CO)[C@@H](O)[C@@H]2O)c(=O)n1 [CYTARABINE] | 0.02 | < 100 | 0.029 |
| [N-]=[N+]=N[C@]1(CO)O[C@@H](n2ccc(N)nc2=O)[C@@H](O)[C@@H]1O | 0.171 |  | > 100 |
| [N-]=[N+]=N[C@@]1(CO)C[C@@H](O)[C@H](n2ccc(N)nc2=O)O1 | > 100 |  |  |
| [N-]=[N+]=N[C@]1(CO)O[C@@H](n2ccc(N)nc2=O)[C@H](O)[C@@H]1O [4'-AZIDOCYTIDINE] |  |  | > 100 |
| C[C@]1(O)[C@H](n2ccc(N)nc2=O)O[C@@](CO)(N=[N+]=[N-])[C@H]1O | > 100 |  |  |
